VIM-2 inhibitor: VIM-2 metallo-beta-lactamase inhibitors, primary screen, biochemical, epi-absorbance readout, Pseudomonas aeruginosa enzyme. purified VIM-2, nitrocefin hydrolysis, epi-absorbance fluorescence. AID 1527, 2009. inhibition, % at 5.6 µM. actives 0.89% (n = 290,000);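 active = inhibition above the mean of all tested compounds plus 3 SD, cutoff set per screening run, cut at about 7.5% in these data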;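 note: red hydrolysis product quenches plate fluorescence so inhibitors raise well fluorescence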
dFosB act-1: activators of delta FosB homodimer, primary screen, biochemical, fluorescence polarization, TAMRA-CDK5 oligo, single point. activation, % at 25 µM. purified delta FosB; percent of positive-control signal above neutral wells. Protein FosB (Mus musculus), P13346. actives 0.99% (n = 340,000);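 active = mean activation above about 17%, with every replicate also reaching it, limit read from the data, passing the limit was not always enough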
Target sequence (P13346 whole entry, looked up): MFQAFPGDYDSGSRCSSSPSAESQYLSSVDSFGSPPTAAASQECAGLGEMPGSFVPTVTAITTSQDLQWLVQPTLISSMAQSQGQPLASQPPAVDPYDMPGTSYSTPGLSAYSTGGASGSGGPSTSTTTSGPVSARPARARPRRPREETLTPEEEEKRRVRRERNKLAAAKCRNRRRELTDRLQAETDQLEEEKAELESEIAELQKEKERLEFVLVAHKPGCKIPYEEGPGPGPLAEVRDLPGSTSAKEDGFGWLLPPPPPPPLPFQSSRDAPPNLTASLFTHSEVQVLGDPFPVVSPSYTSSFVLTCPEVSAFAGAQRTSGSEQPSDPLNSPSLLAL
IMP-1 inhibitor: IMP-1 metallo-beta-lactamase inhibitors, primary screen, biochemical, epi-absorbance readout, Pseudomonas aeruginosa enzyme. inhibition, % at 5.6 µM. metallo-beta-lactamase IMP-1 (Pseudomonas aeruginosa). actives 0.45% (n = 290,000). purified IMP-1, nitrocefin hydrolysis, epi-absorbance fluorescence;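 active = inhibition above the mean plus 3 SD of all compounds in the same screening run, cut at about 4.5% in these data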
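System: purified IMP-1 / Input: IMP-1 dispensed at 0.2 nM / Medium: 50 mM HEPES pH 7.1, 50 µM ZnSO4, 0.05% Brij 35 / Timing: 15 min enzyme–compound preincubation, then 25 min nitrocefin reaction, 25 °C / Technique: plate fluorescence quenching by hydrolysis product, ex 480/em 530 nm / Repeats: singlicate testing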
m5-HT2A agonist: mouse Htr2a agonists via beta-arrestin recruitment, primary screen, cell-based, luminescence; 5-hydroxytryptamine receptor 2A (Mus musculus), P35363; CHO-K1 mHTR2A beta-arrestin complementation; percent of 30 µM serotonin response; activation, % at 7.6 µM; actives 0.66% (n = 360,000);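 active = activation above a run cutoff, the mean activation of all tested compounds plus 3 SD, cut at about 14% in these data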
VIM-2 inh confirm: P. aeruginosa VIM-2 enzyme inhibition – biochemical, epi-absorbance, HTS, confirmation; shares compounds with IMP-1 inhibitor; purified VIM-2 enzyme, nitrocefin absorbance; inhibition, % at 5.6 µM; actives 73% (n = 200); AID 1860, 2009; in the data active = inhibition above about 8%
TEM-1 counter: Serine beta-lactamase TEM-1 inhibition, biochemical epi-absorbance counter-screen for IMP-1/VIM-2 inhibitor program. shares compounds with IMP-1 inhibitor. TEM-1 beta-lactamase, nitrocefin absorbance inhibition. inhibition, % at 5.6 µM. actives 50% (n = 200). AID 2184, 2009; in the data active = inhibition above about 0.66%
IMP-1 inh conf: IMP-1 metallo-beta-lactamase inhibitors, confirmation, biochemical, epi-absorbance, hits shared with VIM-2 screen. purified IMP-1 enzyme, absorbance substrate hydrolysis. actives 60% (n = 200). shares compounds with IMP-1 inhibitor. inhibition, % at 5.6 µM; in the data active = inhibition above about 4.9%
dFosB act-2: activators of mouse delta FosB DNA binding, confirmation, biochemical, fluorescence polarization, TAMRA-CDK5 oligo, cherry-picked samples. shares compounds with dFosB act-1. purified delta FosB; normalised: neutral wells 0, positive control 100. activation, % at 24.9 µM. 2,400 tested, under 10 active. AID 588690, 2011;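 active = highest replicate activation at or above 34% and every replicate reaching that threshold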;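 note: higher polarization means more probe DNA bound by delta FosB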
Hits are given with their value; 0 = inactive; - = not tested or not shown. Rows were chosen to be rich in hits. Some 2.5% of all compounds tested hit in one or more screens of this group.

SMILES	VIM-2 inhibitor	dFosB act-1	IMP-1 inhibitor	m5-HT2A agonist	VIM-2 inh confirm	TEM-1 counter	IMP-1 inh conf	dFosB act-2
CC(C)(C)OC(=O)N1CCc2onc(-c3ccccc3[N+](=O)[O-])c2C1=O	-	-	-	0	-	-	-	-
CC/C(=N\Nc1ccnc2cc(Cl)ccc12)c1ccc(O)cc1	0	0	0	0	-	-	-	-
Cc1cccc(Nc2nc(C)nc3c2oc2ccccc23)c1	0	0	0	0	-	-	-	-
CC(NC(=O)c1cccs1)C(S)c1ccccc1 (stereo not drawn)	41.1	0	21.5	0	46.6	0	48.5	-
C[C@]12CCC(=O)C=C1CCC1C2CC[C@@]2(C)C1CCC21OCCO1 (stereo partly drawn)	-	0	-	0	-	-	-	-
NS(=O)(=O)c1ccc(NC(=O)/C=C/c2cn(-c3ccccc3)nc2-c2cccc(Cl)c2)cc1	0	141.6	0	0	-	-	-	0
COc1ccc(-c2cc(C(=O)OCC(=O)c3c(N)n(C)c(=O)n(C)c3=O)c3ccccc3n2)cc1	0	0	0	0	-	-	-	-
CN1/C(=C\C=C2/C(=O)Oc3ccccc3C2=O)C(C)(C)c2ccccc21	9.6	-	12.6	-	30.6	45.1	24.3	-
CN(/N=C/c1ccc(N(C)C)cc1)C1=NS(=O)(=O)c2ccccc21	51.5	0	24.2	0	29.1	14.3	23.7	-
Nc1nc(SCC(=O)NCc2ccc(F)cc2)[nH]c(=O)c1NC(=O)c1ccc(Cl)cc1	0	33.0	0	0	-	-	-	0
COc1ccc(-n2cnnc2SCC(=O)c2cc(C)n(Cc3cccs3)c2C)cc1	0	0	0	0	-	-	-	-
Cc1ccc2oc(-c3ccc(NC(=O)c4ccc5c(c4)OCO5)cc3)nc2c1	0	45	0	0	-	-	-	0
O=C(Cn1cc(C(F)(F)F)cc(Cl)c1=O)NCc1ccc(Cl)cc1Cl	0	46.2	0	0	-	-	-	0
Clc1ccccc1-c1ccc2nccn2c1	-	-	-	0	-	-	-	-
CCN(CC)c1ccc(/C=C/C(=O)c2ccc(Br)cc2)cc1	13.7	0	8.0	0	33.5	47.6	30.9	-
COc1ccc(/C(C)=N/NC(=O)c2nnn(-c3nonc3N)c2-c2ccccc2)cc1	11.6	29.7	18.6	0	14.9	0	17.8	0
O=C1CN(C(=O)NCC(=O)N[C@@H](Cc2ccccc2)C(=O)O)c2ccccc2N1	0	0	0	0	-	-	-	-
N=C1C(c2nc3ccccc3s2)=C(O)CN1NC(=O)c1c[nH]c2ccccc12	0	26.7	0	0	-	-	-	0
CS(=O)(=O)N(CC(=O)Nc1c(F)cccc1F)c1ccc(C23CC4CC(CC(C4)C2)C3)cc1	0	54	0	0	-	-	-	0
COc1ccc(C)cc1Nc1nc(N)c2ccccc2n1	0	26.6	0	0	-	-	-	0
CCCCCCn1c(=O)[nH]c2nc3cc(N)ccc3nc2c1=O	12	-	16	-	15	31	13	-
Nc1ccc(CCCC(=O)NCc2cccnc2)cc1	-	-	-	0	-	-	-	-
CCOC(=O)/C=C/C(=O)OCC(=O)N1CCN(C(=O)c2ccco2)CC1	0	0	0	0	-	-	-	-
Cc1ccc(S(=O)(=O)N2C[C@H]3C(=O)C[C@@H]4C(=O)N(c5ccccc5)C(=O)[C@@H]4[C@@H]3C[C@H]2c2cccs2)cc1	-	-	-	0	-	-	-	-
COc1cc(C(=O)N/N=C/c2cc([N+](=O)[O-])cs2)cc(OC)c1OC	0	0	0	0	-	-	-	-
c1nc(NCCN2CCOCC2)c2sc3nc(N4CCOCC4)c4c(c3c2n1)CCC4	9.5	0	7.6	0	15.9	0	0	-

Assay outcomes: PubChem, several laboratories
